An excerpt weighted towards active compounds, which were near 10% of everything screened.
WT yeast gro inh – growth inhibition of WT yeast, mitochondrial fusion screen; 190,000 compounds, 2.1% hits; inhibition, % at 10 µM; mitochondrial fusion phenotypic screen, WT strain; in the data active = inhibition above about 58%; tested in S. cerevisiae
PMI activator – increases human mannose-6-phosphate isomerase activity; P34949; purified human PMI, coupled resazurin fluorescence, 20 min; stronger effect = higher value; 1 = vehicle control, 0 substrate-free wells; activation factor at 20 µM; 190,000 compounds, 0.005% hits;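 active = activation factor of 2 or more at 20 µM, relative to plate controls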
Target sequence (P34949 whole entry, looked up): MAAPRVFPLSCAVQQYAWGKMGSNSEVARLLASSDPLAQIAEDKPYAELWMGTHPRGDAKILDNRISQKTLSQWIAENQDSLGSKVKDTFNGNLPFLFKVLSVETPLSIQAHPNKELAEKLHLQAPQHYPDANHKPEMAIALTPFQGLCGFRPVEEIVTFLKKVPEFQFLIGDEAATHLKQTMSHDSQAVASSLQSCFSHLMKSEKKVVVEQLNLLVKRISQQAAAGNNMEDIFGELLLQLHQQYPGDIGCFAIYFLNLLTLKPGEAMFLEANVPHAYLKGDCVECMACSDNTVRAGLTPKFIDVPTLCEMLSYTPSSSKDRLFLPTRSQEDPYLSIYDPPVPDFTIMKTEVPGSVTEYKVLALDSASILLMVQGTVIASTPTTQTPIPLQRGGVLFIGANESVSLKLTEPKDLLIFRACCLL
Diaph act CS – activates diaphorase or chemically reduces, flagging diaphorase assay artifacts. Diaphorase/resazurin coupled assay, resorufin fluorescence, 16 min; stronger effect = higher value; 1 = vehicle wells, 0 = NADH-free wells. activation factor at 20 µM. 190,000 compounds, 0.005% hits. AID 1229;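 active = diaphorase activity raised at least twofold by the compound at 20 µM; inactive = activation factor below 2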
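Material: bacterial diaphorase enzyme (C. kluyveri); amount: enzyme 0.07 U/mL final; reagent: NADH substrate 0.114 mM plus resazurin dye 0.1 mM, final; doses: single compound dose of 20 µM, 1% DMSO final; timing: 16 min enzyme reaction, ambient temperature; measured by: fluorescence of resorufin, 544 nm excitation, 590 nm emission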
PMI act hi M6P – increases human PMI activity with near-saturating mannose 6-phosphate | activation factor at 20 µM | P34949 | 190,000 compounds, 0.34% hits | AID 1216 | coupled PMI enzyme assay, resazurin fluorescence, 20 min; stronger effect = higher value; 1 = untreated enzyme, 0 = substrate-free blank;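 active = activation factor of 2 or more at 20 µM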
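test system = human PMI in coupled enzyme assay | medium = HEPES-buffered pH 7.4 with magnesium and detergent | also added = 1.0 mM mannose-6-phosphate substrate with 0.22 mM NADP+ | compound = 20 µM single dose | times = 20 min incubation at room temperature | measured by = resorufin fluorescence (Ex 544/Em 590 nm) from resazurin via diaphorase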
L major viab – inhibitors of Leishmania major promastigote growth; Leishmania major promastigotes, resazurin fluorescence viability; inhibition, % at 10 µM; 200,000 compounds, 9% hits; in the data active = inhibition above about 50%;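 also: promastigotes grown with compound for 44 hours at 28 °C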
Numbers without * were called inactive; . = no result shown.

SMILES	WT yeast gro inh	PMI activator	Diaph act CS	PMI act hi M6P	L major viab
Cc1ccc(C2C3=C(CC(C)(C)CC3=O)Nc3onc(C)c32)cc1 (centres undefined)	1	0.9	0.9	1	53*
O=C(CCN(NC(=O)c1ccccc1)C1=NS(=O)(=O)c2ccccc21)NC1CCCCC1	-3	1	1	1	42
O=C(N/N=C/c1ccccc1Br)C1CC1	14	1.1	1	1.1	-6
Cc1ccc(-c2csc(NC(=S)NC(=O)c3ccco3)n2)cc1	-25	1.1	1	1.1	-8
CCc1nnc(NC(=O)C2Cc3ccccc3CN2S(=O)(=O)c2ccc(C)cc2)s1 (centres undefined)	79*	0.9	0.9	0.9	39
CCC1=NN2C(=N)/C(=C\c3cccn3-c3c(C)cccc3C)C(=O)N=C2S1	55	0.9	0.6	0.9	2
CC(C)(C)NS(=O)(=O)c1cc(C(=O)Nc2sccc2C#N)ccc1Cl	5	1	0.8	1	54*
Cc1cccc(NC(=S)N/N=C/C(C)c2ccccc2)c1C (centres undefined)	19	1.2	0.8	1.1	43
CCOc1ccccc1NC(=O)C(OC(=O)c1cc(C)oc1C)c1ccccc1 (centres undefined)	5	1	0.9	0.9	85*
Cc1cc(C)c(C)c(OCCCn2ccnc2)c1	48	0.9	0.9	0.9	82*
Cc1cc(C)c2cc(CN(Cc3nnnn3C3CCCCC3)CC3CCCO3)c(=O)[nH]c2c1 (centres undefined)	6	0.8	0.7	0.9	99*
O=C(CC1C(=O)NCCN1C(=O)Nc1ccccc1)Nc1cccc(Cl)c1 (centres undefined)	0	0.9	0.8	0.9	4
COc1ccccc1NC(=O)CSc1nc2n[nH]c(C)c2c(=N)n1-c1ccccc1Cl	32	0.9	0.9	0.8	65*
COC(=O)CNC(=O)c1c(-c2ccccc2Cl)noc1C	-3	0.9	0.9	1	-9
Cc1ccc(/C(=N\O)c2oc3c(C)c4oc(=O)cc(C)c4cc3c2C)cc1	70*	0.8	0.7	0.8	49
CCC(C)NC(=O)c1ccc([N+](=O)[O-])c(Cl)c1 (centres undefined)	-19	0.9	0.9	0.9	-3
COc1cccc(C2=CC(c3ccc(OC)c(OC)c3OC)n3nnnc3N2)c1 (centres undefined)	8	1.1	0.9	1.2	79*
CCN(CC)CCNC(=S)Nc1ccc2nc(N3CCCC3)cc(C)c2c1	1	1.1	1.1	0.9	86*
COc1ccc(C(=O)Oc2ccc(F)cc2C(=O)/C=C/c2ccc(OC)c(OC)c2)cc1	-8	0.8	0.8	0.9	35
CC1SC(C)C(=O)N(CC(=O)Nc2ccc([N+](=O)[O-])cc2)C1=O (centres undefined)	0	1	0.9	1	-7
CCN(CC)CCN(Cc1cc2cccc(C)c2[nH]c1=O)C(=S)Nc1ccccc1	2	0.9	1	0.9	41
O=C(CCC1CCCN(C(=O)C2=CCCCC2)C1)N1CCN(c2ccccn2)CC1 (centres undefined)	-1	0.9	0.9	0.9	-4
Cc1ccc(O)c(NC(=O)c2ccco2)c1	3	1	1	1	-6
Cc1onc(-c2ccccc2Cl)c1C(=O)Nc1sc2c(c1C(N)=O)CCC(C)C2 (centres undefined)	69*	0.9	0.7	0.9	30
COC(=O)c1ccc(NC(=O)Cn2c(-c3nonc3N)nc3ccccc32)cc1	-12	1	1.1	1	0
SMILES	WT yeast gro inh	PMI activator	Diaph act CS	PMI act hi M6P	L major viab
Cc1ccc(C(=O)Nc2nc(C)c(C(=O)Nc3ccc4c(c3)CCC4)s2)cc1	12	0.8	0.8	0.9	-4
CC(C)(C)N(Cc1ccccc1)C(=O)CSc1nnc(CNc2ccc(F)cc2)o1	2	0.8	0.8	1	100*
Cc1ccc2nc(N/N=C/c3ccco3)cc(C)c2c1	19	0.9	1.1	0.9	62*
Cc1ccc(C)c(OCCn2cc(/C=C(\C#N)C(=O)NCc3ccco3)c3ccccc32)c1	10	0.9	0.9	1	65*
COc1ccc2oc(=O)c(/C(C)=N/Nc3ccccc3)cc2c1	12	1.9	0.8	2.5*	-3
CCN1CCN(Cc2nc3c(c(=O)n(C)c(=O)n3C)n2Cc2cccc3ccccc23)CC1	-20	1	1	1	92*
C=CCNCCOc1cccc(Br)c1	0	1	0.9	1	16
Cc1noc(C)c1C(=O)NC(C)c1ccc(Cl)cc1Cl (centres undefined)	6	1	1	1	-3
Cc1cc(C)cc(-n2c(N)c(C(=O)Nc3c(C)n(C)n(-c4ccccc4)c3=O)c3nc4ccccc4nc32)c1	2	0.9	0.9	1	76*
O=C(CSc1nc2ccccc2o1)Nc1nccs1	7	1.1	1.1	1.1	-5
COC(=O)c1ccc(CSc2nc3ccccc3c(=O)n2-c2ccc(OC)c(OC)c2)o1	11	0.8	0.8	0.9	97*
CCOC(=O)C1=C(NC(=S)NC(=O)c2ccccc2)c2ccccc2CC1(C)CC (centres undefined)	70*	0.7	0.8	0.9	17
COC(=O)CN1C(=S)N(c2ccc(OC)cc2)C(=O)/C1=C/c1ccc(OC)cc1	7	.	.	.	54*
Cc1cc(C)c(O)c(-c2cc(C(=O)Nc3ccc(S(=O)(=O)N4CCOCC4)cc3)[nH]n2)c1	-20	0.8	0.8	0.9	90*
O=C(NCC(c1cccnc1)N1CCN(c2ccccc2F)CC1)C1CCCCC1 (centres undefined)	2	1	0.9	1.1	71*
CCN(CC)c1ccc2c(c1)OC(N)=C(C#N)C2c1cccnc1 (centres undefined)	2	0.9	0.9	0.9	81*
COc1ccccc1N(CC(O)CN(c1ccccc1)S(C)(=O)=O)S(=O)(=O)c1ccccc1 (centres undefined)	3	0.8	0.8	0.9	-2
Cn1c(Cc2cccc3ccccc23)nnc1SCC(=O)N1CCN(c2ccccc2)CC1	-1	0.9	0.9	0.9	58*
Cc1ccc2nc(Cl)c(/C=N/Nc3nc(C)cc(C)n3)c(=O)n2c1	12	1	0.9	0.9	57*
Cc1nn(Cc2ccccc2)c(Cl)c1/C=N/NC(=O)CNc1cccc(C(F)(F)F)c1	3	0.8	1	1	44
COc1ccc(C(=O)Nc2cccc(C(=O)NCc3ccccc3)c2)cc1	-12	1	0.8	1	2
CN(C)CCCNC(=O)c1ccc(-c2ccccc2)cc1	24	1	0.9	0.9	86*
CCN1CCN(C(=O)C(C)Nc2ccc(OC)cc2OC)CC1 (centres undefined)	-19	0.8	0.9	0.4	10
Clc1ccc2c(c1)C(N1CCNCC1)=Nc1ccccc1O2	15	0.9	0.8	1	23
CC1=CC(C)(C)N(C(=O)c2ccccc2)c2ccc(C)cc21	-1	0.9	0.9	0.9	0
Cc1ccc(Oc2ccccc2/C=C/C(=O)O)cc1	-6	1	0.9	1	-8
CC1CCN(CCCOc2ccc(Br)cc2Cl)CC1	45	1.1	1	1	89*
Clc1ccc(Cn2nnc(-c3ccccc3)n2)cc1	32	1	0.8	1	-3
